From ChEMBL document CHEMBL1126896, “Preparation and anti-HIV activity of O-acylated heparin and dermatan sulfate derivatives with low anticoagulant effect” (J Med Chem, 1993)

Assays:
[1] = system: MT4; assay: Selectivity index for CC50 (cytotoxic concentration based on reduction of viability of mock-infected MT-4 cells) to that of EC50 against HIV-2; type: functional
Procedure, shortened: (§1)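 MT-4 cells at 3 × 10^5 cells/mL were infected with HIV-1 IIIB or HIV-2 ROD at 100 CCID50/mL, or mock-infected, alongside serial compound dilutions. Viability was read by MTT after 5 days at 37 °C. CC50 comes from mock-infected cells and EC50 from protection against cytopathicity. Index = CC50/EC50.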

[2] = system: MT4; assay: Effective concentration to achieve 50% protection of MT-4 cells against the cytopathic effect of HIV-2; type: functional, cell-based
[3] = In vitro anticoagulant activity determined by clotting test of activated partial thromboplastin time (APTT) on a pool of human plasma; type: functional
Procedure, shortened: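 Activated partial thromboplastin time clotting test on pooled human plasma, run on an automatic coagulometer. Activities were calculated according to the European Pharmacopoeia.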

[4] = system: MT4; assay: Effective concentration to achieve 50% protection of MT-4 cells against the cytopathic effect of HIV-1; type: functional, cell-based
[5] = system: HuT78; assay: Giant-cell formation between persistently HIV-1 infected HUT-78 cells and uninfected MOLT-4 cells; type: functional, cell-based
Procedure, shortened: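 MOLT-4 cells were co-cultured with an equal number of HUT-78 cells persistently infected with HIV-1 IIIB or HIV-2 ROD, with varying compound concentrations. Syncytia were counted by flow cytofluorography after 24 h. EC50 is the concentration giving 50% protection against giant-cell formation.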

[6] = system: MT4; assay: Selectivity index for CC50 (cytotoxic concentration based on the reduction of the viability of mock-infected MT-4 cells) to that of EC50 against HIV-1; type: functional; procedure, shortened: as §1
[7] = Homo sapiens, MT4, read-out: EC50
[8] = Homo sapiens, HuT78, read-out: EC50

`COC1C(NC(C)=O)C(OC2C(C(=O)[O-])OC(OC3C(NC(C)=O)C(OC4C(C(=O)[O-])OC(C)C(OC(C)=O)C4O)OC(COC(C)=O)C3OS(=O)(=O)[O-])C(OC(C)=O)C2OC(C)=O)OC(COC(C)=O)C1OS(=O)(=O)[O-].[Na+].[Na+].[Na+].[Na+]` (stereo unspecified) gave a Selectivity index [1] of 5.7, an EC50 [2, 7] of 88 µg/mL and an APTT [3] of 1.7 IU mg-1. The EC50 [4, 7] was over 500 µg/mL and the EC50 [5, 8] was over 50 µg/mL.
In the case of `CC(=O)N[C@H]1[C@@H](O[C@H]2[C@H](O)[C@@H](OC(C)=O)[C@H](O[C@H]3[C@@H](OS(=O)(=O)[O-])[C@@H](NS(=O)(=O)[O-])[C@@H](O[C@H]4[C@H](O)[C@@H](OS(=O)(=O)[O-])[C@H](O[C@H]5[C@H](O)[C@@H](CO)O[C@@H]5COS(=O)(=O)[O-])O[C@H]4C(=O)[O-])O[C@@H]3COS(=O)(=O)[O-])O[C@@H]2C(=O)[O-])O[C@H](COS(=O)(=O)[O-])[C@@H](O[C@@H]2O[C@@H](C(=O)[O-])[C@@H](O)[C@H](O)[C@H]2OC(C)=O)[C@@H]1O.[Na+].[Na+].[Na+].[Na+].[Na+].[Na+].[Na+].[Na+].[Na+]`, the APTT [3] was 11 IU mg-1, the Selectivity index [6] was over 8 and the EC50 [4, 7] was 77 µg/mL.
For `COC1C(NC(C)=O)C(OC2C(C(=O)[O-])OC(OC3C(NC(C)=O)C(OC4C(C(=O)[O-])OC(C)C(OC(=O)CCC(=O)[O-])C4O)OC(COC(=O)CCC(=O)[O-])C3OS(=O)(=O)[O-])C(OC(=O)CCC(=O)[O-])C2OC(=O)CCC(=O)[O-])OC(COC(=O)CCC(=O)[O-])C1OS(=O)(=O)[O-].[Na+].[Na+].[Na+].[Na+].[Na+].[Na+].[Na+].[Na+].[Na+]` (stereo unspecified), the Selectivity index [1] was 2, the EC50 [2, 7] was 50.4 µg/mL and the APTT [3] was 9 IU mg-1. The Selectivity index [6] was 1.7 and the EC50 [4, 7] was 150 µg/mL.
`CCCCCCCC(=O)OC/C(=C\C(=O)[O-])OC1OC(COS(=O)(=O)[O-])C(OC2OC(C(=O)[O-])C(OC3OC(COS(=O)(=O)[O-])C(OC4OC(C(=O)[O-])C(OC5OC(CS(=O)(=O)[O-])C(O)C(OC(=O)CCCCCCC)C5NS(=O)(=O)[O-])C(OC(=O)CCCCCCC)C4OS(=O)(=O)[O-])C(OC(=O)CCCCCCC)C3NS(=O)(=O)[O-])C(OC(=O)CCCCCCC)C2OS(=O)(=O)[O-])C(OC(=O)CCCCCCC)C1NS(=O)(=O)[O-].[Na+].[Na+].[Na+].[Na+].[Na+].[Na+].[Na+].[Na+].[Na+].[Na+].[Na+]` (stereo unspecified) showed a Selectivity index [1] of over 1, an EC50 [2, 7] of over 23.2 µg/mL and a Selectivity index [6] of 6. The EC50 [4, 7] was 3.3 µg/mL and the EC50 [5, 8] was 20 µg/mL.
Work on `CCCC(=O)OC/C(=C\C(=O)[O-])O[C@H]1O[C@H](COS(=O)(=O)[O-])[C@@H](O[C@@H]2O[C@@H](C(=O)[O-])[C@@H](O[C@H]3O[C@H](COS(=O)(=O)[O-])[C@@H](O[C@@H]4O[C@@H](C(=O)[O-])[C@@H](O[C@H]5O[C@H](CS(=O)(=O)[O-])[C@@H](O)[C@H](OC(=O)CCC)[C@H]5NS(=O)(=O)[O-])[C@H](OC(=O)CCC)[C@H]4OS(=O)(=O)[O-])[C@H](OC(=O)CCC)[C@H]3NS(=O)(=O)[O-])[C@H](OC(=O)CCC)[C@H]2OS(=O)(=O)[O-])[C@H](OC(=O)CCC)[C@H]1NS(=O)(=O)[O-].[Na+].[Na+].[Na+].[Na+].[Na+].[Na+].[Na+].[Na+].[Na+].[Na+].[Na+]` (stereo in doubt; 2d) yielded an APTT [3] of 12 IU mg-1, a Selectivity index [6] of over 1430 and an EC50 ([4]; mt4) of 0.35 µg/mL. For the same compound, the EC50 ([5]; hut78) was 2.6 µg/mL.
`CCCC(=O)OC/C(=C\C(=O)[O-])O[C@H]1O[C@H](COS(=O)(=O)[O-])[C@@H](O[C@@H]2O[C@@H](C(=O)[O-])[C@@H](O[C@H]3O[C@H](COS(=O)(=O)[O-])[C@@H](O[C@@H]4O[C@@H](C(=O)[O-])[C@@H](O[C@H]5O[C@H](CS(=O)(=O)[O-])[C@@H](O)[C@H](OC(=O)CCC)[C@H]5NS(=O)(=O)[O-])[C@H](OC(=O)CCC)[C@H]4OS(=O)(=O)[O-])[C@H](OC(=O)CCC)[C@H]3NS(=O)(=O)[O-])[C@H](OC(=O)CCC)[C@H]2OS(=O)(=O)[O-])[C@H](OC(=O)CCC)[C@H]1NS(=O)(=O)[O-].[Na+].[Na+].[Na+].[Na+].[Na+].[Na+].[Na+].[Na+].[Na+].[Na+].[Na+]` (stereo in doubt; 3c) showed a Selectivity index [1] of 282, an EC50 ([2]; mt4) of 1.17 µg/mL and an APTT [3] of 7 IU mg-1. The Selectivity index [6] was 1032 and the EC50 ([5]; hut78) was 60.4 µg/mL.
For `CCCC(=O)OC/C(=C\C(=O)[O-])O[C@H]1O[C@H](COS(=O)(=O)[O-])[C@@H](O[C@@H]2O[C@@H](C(=O)[O-])[C@@H](O[C@H]3O[C@H](COS(=O)(=O)[O-])[C@@H](O[C@@H]4O[C@@H](C(=O)[O-])[C@@H](O[C@H]5O[C@H](CS(=O)(=O)[O-])[C@@H](O)[C@H](OC(=O)CCC)[C@H]5NS(=O)(=O)[O-])[C@H](OC(=O)CCC)[C@H]4OS(=O)(=O)[O-])[C@H](OC(=O)CCC)[C@H]3NS(=O)(=O)[O-])[C@H](OC(=O)CCC)[C@H]2OS(=O)(=O)[O-])[C@H](OC(=O)CCC)[C@H]1NS(=O)(=O)[O-].[Na+].[Na+].[Na+].[Na+].[Na+].[Na+].[Na+].[Na+].[Na+].[Na+].[Na+]` (stereo in doubt; 4a), the Selectivity index [1] was over 7140, the APTT [3] was 0.3 IU mg-1 and the Selectivity index [6] was over 4. For the same compound, the EC50 ([4]; mt4) was 115 µg/mL and the EC50 ([5]; hut78) was over 100 µg/mL.
Compound `CCCC(=O)OC/C(=C\C(=O)[O-])O[C@H]1O[C@H](COS(=O)(=O)[O-])[C@@H](O[C@@H]2O[C@@H](C(=O)[O-])[C@@H](O[C@H]3O[C@H](COS(=O)(=O)[O-])[C@@H](O[C@@H]4O[C@@H](C(=O)[O-])[C@@H](O[C@H]5O[C@H](CS(=O)(=O)[O-])[C@@H](O)[C@H](OC(=O)CCC)[C@H]5NS(=O)(=O)[O-])[C@H](OC(=O)CCC)[C@H]4OS(=O)(=O)[O-])[C@H](OC(=O)CCC)[C@H]3NS(=O)(=O)[O-])[C@H](OC(=O)CCC)[C@H]2OS(=O)(=O)[O-])[C@H](OC(=O)CCC)[C@H]1NS(=O)(=O)[O-].[Na+].[Na+].[Na+].[Na+].[Na+].[Na+].[Na+].[Na+].[Na+].[Na+].[Na+]` (stereo in doubt; 4b) has a Selectivity index [1] of over 50000, an APTT [3] of 1.5 IU mg-1 and a Selectivity index [6] of over 24. The EC50 ([4]; mt4) was 20.9 µg/mL and the EC50 ([5]; hut78) was 17.4 µg/mL.
In the case of `CCCC(=O)OC/C(=C\C(=O)[O-])O[C@H]1O[C@H](COS(=O)(=O)[O-])[C@@H](O[C@@H]2O[C@@H](C(=O)[O-])[C@@H](O[C@H]3O[C@H](COS(=O)(=O)[O-])[C@@H](O[C@@H]4O[C@@H](C(=O)[O-])[C@@H](O[C@H]5O[C@H](CS(=O)(=O)[O-])[C@@H](O)[C@H](OC(=O)CCC)[C@H]5NS(=O)(=O)[O-])[C@H](OC(=O)CCC)[C@H]4OS(=O)(=O)[O-])[C@H](OC(=O)CCC)[C@H]3NS(=O)(=O)[O-])[C@H](OC(=O)CCC)[C@H]2OS(=O)(=O)[O-])[C@H](OC(=O)CCC)[C@H]1NS(=O)(=O)[O-].[Na+].[Na+].[Na+].[Na+].[Na+].[Na+].[Na+].[Na+].[Na+].[Na+].[Na+]` (stereo in doubt; 4j), the Selectivity index [1] was 2381, the EC50 ([2]; mt4) was 0.21 µg/mL and the APTT [3] was 19.8 IU mg-1. It also gave an EC50 ([5]; hut78) of 10.7 µg/mL.
